Results published in paper PMC11152992 (Nature, 2024).

Columns and labels:
5-HT1A = biological target: T1, 5-HT1A (Homo sapiens, UniProt P08908); test: 5-HT1A-mediated Gi1 activation, BRET; format: cell-based; conditions: for maximum drug effect (Emax): 5-HT1A-mediated activation of Gi1, BRET; for EC50: read-out: Gi BRET EC50, 5-HT1A-mediated Gi1 activation, HEK293-T cells; for 5-HT1A efficacy (in words): Gi BRET, compared with serotonin
T1 sequence (P08908 1-422): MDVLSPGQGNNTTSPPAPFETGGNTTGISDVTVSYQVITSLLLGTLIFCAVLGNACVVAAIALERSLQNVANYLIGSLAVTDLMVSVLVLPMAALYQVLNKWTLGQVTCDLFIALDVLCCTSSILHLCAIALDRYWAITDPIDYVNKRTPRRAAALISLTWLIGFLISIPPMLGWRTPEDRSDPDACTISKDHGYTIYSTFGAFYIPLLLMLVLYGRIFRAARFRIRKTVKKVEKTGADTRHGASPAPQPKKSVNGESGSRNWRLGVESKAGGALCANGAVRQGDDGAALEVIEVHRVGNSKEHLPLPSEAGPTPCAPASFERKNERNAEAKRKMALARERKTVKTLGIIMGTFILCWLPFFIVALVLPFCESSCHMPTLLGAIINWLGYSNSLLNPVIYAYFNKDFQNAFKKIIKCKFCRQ

5-HT1A(A365N) = test: 5-HT1A-Gi BRET at mutant receptor A365N; format: cell-based, human; conditions: 5-HT1A A365N versus wild type
[1] = Mouse brain tissue binding; format: in vitro ADME; conditions: for fraction unbound at 4 h, 5 µM: mouse, mouse brain tissue
5-HT2A(N343A) = 5-HT2A(N343A) (Homo sapiens, UniProt P28223, N343A); test: 5-HT2A-Gq BRET at mutant receptor N343A; format: cell-based; conditions: 5-HT2A N343A versus wild type
5-HT2A(N343A), sequence (P28223 whole entry N343A): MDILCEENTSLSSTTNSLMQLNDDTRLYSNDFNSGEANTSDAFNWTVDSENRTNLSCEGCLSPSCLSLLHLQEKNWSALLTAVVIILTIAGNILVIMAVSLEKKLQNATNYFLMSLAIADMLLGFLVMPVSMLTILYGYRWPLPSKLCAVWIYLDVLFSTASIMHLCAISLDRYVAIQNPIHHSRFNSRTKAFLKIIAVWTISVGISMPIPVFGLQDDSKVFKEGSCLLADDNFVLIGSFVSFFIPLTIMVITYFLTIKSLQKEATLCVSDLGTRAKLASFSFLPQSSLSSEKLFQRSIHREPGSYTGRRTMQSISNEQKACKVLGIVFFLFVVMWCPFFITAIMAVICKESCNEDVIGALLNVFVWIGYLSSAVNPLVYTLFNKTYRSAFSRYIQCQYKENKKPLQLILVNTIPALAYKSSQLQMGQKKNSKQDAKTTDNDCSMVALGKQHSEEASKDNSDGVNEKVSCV

[2] = test system: locomotor activity (measure of 5-HT1A activation); test: Open-field locomotion assay; format: in vivo, C57BL/6J mice; conditions: mice, s.c.
Procedure, shortened: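 Male C57BL/6J mice aged 10–15 weeks were habituated for 30 min, then pretreated with vehicle or WAY-100635 (1 or 2 mg kg⁻¹ s.c.). Test compound followed 15 min later, s.c. at 0.1–3 or 0.3–10 mg kg⁻¹. Mice were placed immediately in a clear arena lit at about 330 lux. Observers were blinded; total locomotion was recorded automatically over 30 min, n = 7–8 per group.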

[3] = test system: head-twitch response (measure of 5-HT2A activation); test: Head-twitch response; format: in vivo, C57BL/6J mice; conditions: mice, following co-administration of the 5-HT1A-selective antagonist WAY-100635
5-HT2A(V366N) = 5-HT2A(V366N) (Homo sapiens, UniProt P28223, V366N); conditions: 5-HT2A V366N versus wild type
5-HT2A(V366N), sequence (P28223 whole entry V366N): as the sequence (P28223 whole entry N343A) above, with A343N, V366N counted along it

5-HT2A = 5-HT2A (Homo sapiens, UniProt P28223); test: 5-HT2A-mediated Gq activation, BRET; format: cell-based; conditions: relative to 5-MeO-DMT
5-HT2A, sequence (P28223 whole entry): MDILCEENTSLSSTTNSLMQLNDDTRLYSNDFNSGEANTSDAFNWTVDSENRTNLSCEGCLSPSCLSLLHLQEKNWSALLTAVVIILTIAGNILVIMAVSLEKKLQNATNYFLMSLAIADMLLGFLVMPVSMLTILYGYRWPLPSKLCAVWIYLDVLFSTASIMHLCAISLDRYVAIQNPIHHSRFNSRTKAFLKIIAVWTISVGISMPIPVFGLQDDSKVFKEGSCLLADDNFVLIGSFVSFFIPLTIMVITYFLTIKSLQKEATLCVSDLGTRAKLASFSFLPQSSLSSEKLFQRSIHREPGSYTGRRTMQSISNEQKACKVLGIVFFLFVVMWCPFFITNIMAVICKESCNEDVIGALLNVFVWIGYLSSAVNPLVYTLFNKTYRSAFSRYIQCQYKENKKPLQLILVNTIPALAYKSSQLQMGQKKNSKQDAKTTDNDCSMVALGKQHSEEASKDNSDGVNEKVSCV

[4] = Human plasma protein binding; format: in vitro ADME
[5] = Mouse plasma protein binding; format: in vitro ADME; conditions: for fraction unbound at 4 h, 5 µM: mouse, mouse plasma
[6] = test system: chronic social defeat stress mice; test: Sucrose preference test after chronic social defeat stress; format: in vivo, C57BL/6J mice; conditions: stressed mice
Procedure, shortened: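 Chronic social defeat was 10 days of 10-min bouts by CD-1 aggressors in male C57BL/6J mice. On day 10, stressed mice were housed singly and habituated to two water bottles, then given a two-bottle choice between water and 1% sucrose. Data were pooled from two independent experiments.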

SMILES: N#Cc1ccc2[nH]cc(CCCCN3CCN(c4ccc5oc(C(N)=O)cc5c4)CC3)c2c1 [vilazodone, reference compound]
- lowest concentration showing activity (5-HT1A; 5-HT1A Gi BRET, suspected slow binding kinetics): 30 pM
- maximum drug effect (Emax) (5-HT1A): 97.4 % of 5-HT

SMILES: CN(C)CCc1c[nH]c2ccc(O)cc12 [5-OH-DMT, bufotenine]
- decrease in potency by A365N mutation (5-HT1A(A365N)): about 18 fold

SMILES: NC(=O)N1c2ccccc2C=Cc2ccccc21 [Carbamazepine, reference compound]
- % Compound remaining at 4 h ([1]; 37 °C): 96%
- fraction unbound at 4 h, 5 µM ([1]; pH 7.4, % Unbound): 0.118
- fraction unbound at 4 h, 5 µM ([1]; pH 7.4, fu): 0.118

SMILES: COc1ccc2[nH]cc(CCN3CC=CC3)c2c1 [5-MeO-3-PyrrolineT]
- EC50 (5-HT1A): 0.3 nM
- further increase in potency at 5-HT1A (5-HT1A; relative to 5-MeO-PyrT): around eightfold

SMILES: CN(C)CCc1c[nH]c2ccc(O)c(F)c12 [4-F,5-OH-DMT]
- decrease in potency by N343A mutation (5-HT2A(N343A)): ~19 fold

SMILES: CN(C)CCc1c[nH]c2ccccc12 [DMT, N,N-dimethyltryptamine, reference compound]
- effect of N343A mutation on potency (in words) (5-HT2A(N343A)): minor effects

SMILES: CCN(C)CCc1c[nH]c2ccc(OC)cc12 [5-MeO-MET]
- 5-HT1A efficacy (in words) (5-HT1A): full efficacy
- EC50 (5-HT1A): 25.9 nM
- locomotor activity in the open-field test (in words) [2]: dose-dependent locomotor suppression
- HTR (in words) [3]: strong dose-dependent activity

SMILES: O=C1CCc2ccc(OCCCCN3CCN(c4cccc(Cl)c4Cl)CC3)cc2N1 [aripiprazole, reference compound]
- maximum drug effect (Emax) (5-HT1A): 77.1 % of 5-HT

SMILES: CCN(CC)C(=O)[C@@H]1C=C2c3cccc4[nH]cc(c34)C[C@H]2N(C)C1 [LSD, lysergic acid diethylamide]
- effect of V366N mutation on signalling efficacy at 5-HT2A (in words) (5-HT2A(V366N)): increase in signalling efficacy

SMILES: COc1ccc2[nH]cc(CCN(C)C)c2c1F [4-F,5-MeO-DMT]
- decrease in 5-HT2A potency (5-HT2A): 3 fold
- increase in potency at 5-HT1A (5-HT1A; relative to 5-MeO-DMT): 14 fold

SMILES: COc1ccc2[nH]cc(CCN3CC=CC3)c2c1F [4-F,5-MeO-3-PyrrolineT]
- EC50 (5-HT1A): 0.22 nM

SMILES: CCN(CC)CCc1c[nH]c2ccc(OC)cc12 [5-MeO-DET]
- 5-HT1A efficacy (in words) (5-HT1A): full efficacy
- EC50 (5-HT1A): 37.1 nM

SMILES: COc1ccc2[nH]cc(CCN3CCCC3)c2c1 [5-MeO-PyrT, 5-methoxy-N,N-pyrrolidinyl-tryptamine]
- decrease in 5-HT2A potency (5-HT2A): about 3 fold
- selectivity for 5-HT1A > 5-HT2A (5-HT1A; Gi BRET at 5-HT1A versus Gq BRET at 5-HT2A): > 38 fold
- increase in 5-HT1A > 5-HT2A selectivity (5-HT1A; cyclization of the amine moiety alone, relative to 5-MeO-DMT): approximately 38 fold
- EC50 (5-HT1A): 2.1 nM
- increase in potency at 5-HT1A (5-HT1A; relative to 5-MeO-DMT): about 12 fold

SMILES: COc1ccc2[nH]cc(CCN3CCCCC3)c2c1 [5-MeO-PipT, 5-methoxypiperidinyl-tryptamine]
- EC50 (5-HT1A): 88.5 nM
- loss of potency at 5-HT1A (5-HT1A; relative to 5-MeO-PyrT): ~42 fold

SMILES: CC(=O)CC(c1ccccc1)c1c(O)c2ccccc2oc1=O (stereo not drawn) [Warfarin, reference compound]
- % Compound remaining at 4 h ([4]; Human Plasma, 37 °C): 108.8%
- fraction unbound at 4 h, 5 µM ([4]; human, human plasma, pH 7.4, % Bound R2, Human Plasma, replicate 2, 4 h at 37 °C): 0.015
- % Compound remaining at 4 h ([5]; Mouse Plasma, 37 °C): 103.3%
- fraction unbound at 4 h, 5 µM ([5]; pH 7.4, % Bound R2, Mouse Plasma, replicate 2, 4 h at 37 °C): 0.067
- fraction unbound at 4 h, 5 µM ([5]; pH 7.4, % Unbound): 0.064
- fraction unbound at 4 h, 5 µM ([5]; pH 7.4, fu): 0.064

SMILES: O=C1CC2(CCCC2)CC(=O)N1CCCCN1CCN(c2ncccn2)CC1 [buspirone, reference compound]
- maximum drug effect (Emax) (5-HT1A): 93.4 % of 5-HT

SMILES: COc1ccccc1N1CCN(CCN(C(=O)C2CCCCC2)c2ccccn2)CC1 [WAY-100635, reference compound]
- increase of sucrose preference in stressed mice, treatment alone [6]: not significant
